From PubChem BioAssay
This is a sample that favours compounds with a hit; in the whole collection about 2.3% have one here.
Rpn11 inh – blocks the human proteasome subunit Rpn11; human 26S proteasome, Ub4-pepOG fluorescence polarization; 20S core pre-blocked with epoxomicin; inhibition, % at 20 µM; O00487; 0.59% of 360,000 active; AID 588493;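 active means inhibition at 20 µM, scaled to each plate's controls, above about 33%, limit read from the data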
LMPTP inh – blocks human LMPTP phosphatase | recombinant LMPTP-A, OMFP fluorogenic substrate, fluorescence intensity | inhibition, % at 20 µM | 0.22% of 360,000 active | AID 651560;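 active means compounds that cut the enzyme signal by at least half of the control window in the single-dose screen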;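 further: plate controls were DMSO wells with enzyme plus substrate for no effect and substrate without enzyme for full effect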
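Test system: LMPTP-A phosphatase enzyme; input: 0.625 nM LMPTP-A final; reagent: OMFP substrate, 400 µM final; compound dosing: 20 µM single dose, 3% DMSO; incubation: 50 min dark incubation at room temperature; measured by: endpoint fluorescence intensity from OMFP dephosphorylation; measure: % inhibition relative to no-enzyme and uninhibited control wells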
SUMO1 PPI mod – alters human SUMO1 binding to SIM partners; P63165; SUMO1 binding to a labelled peptide, TR-FRET, 1 h; inhibition, % at 20 µM; 0.33% of 360,000 active; AID 602429; in the data active means inhibition above about 37%
DNMT1 block – blocks human DNA methyltransferase DNMT1; P26358; DNMT1 molecular beacon, Hinp1I cleavage, fluorescence; inhibition (reported as % activation of signal), % at 10 µM; 0.83% of 360,000 active; AID 588458; in the data active means inhibition above about 50%
STEP block – STEP (human) phosphatase inhibition; P54829; recombinant STEP, OMFP fluorogenic substrate, fluorescence; inhibition, % at 20 µM; 0.25% of 360,000 active;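 active means inhibition at 20 µM, scaled per plate between control wells, above about 37%, limit read from the data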;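 further: 0% = DMSO with enzyme and substrate and 100% = substrate only without enzyme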
Target sequence (P54829 whole entry, looked up): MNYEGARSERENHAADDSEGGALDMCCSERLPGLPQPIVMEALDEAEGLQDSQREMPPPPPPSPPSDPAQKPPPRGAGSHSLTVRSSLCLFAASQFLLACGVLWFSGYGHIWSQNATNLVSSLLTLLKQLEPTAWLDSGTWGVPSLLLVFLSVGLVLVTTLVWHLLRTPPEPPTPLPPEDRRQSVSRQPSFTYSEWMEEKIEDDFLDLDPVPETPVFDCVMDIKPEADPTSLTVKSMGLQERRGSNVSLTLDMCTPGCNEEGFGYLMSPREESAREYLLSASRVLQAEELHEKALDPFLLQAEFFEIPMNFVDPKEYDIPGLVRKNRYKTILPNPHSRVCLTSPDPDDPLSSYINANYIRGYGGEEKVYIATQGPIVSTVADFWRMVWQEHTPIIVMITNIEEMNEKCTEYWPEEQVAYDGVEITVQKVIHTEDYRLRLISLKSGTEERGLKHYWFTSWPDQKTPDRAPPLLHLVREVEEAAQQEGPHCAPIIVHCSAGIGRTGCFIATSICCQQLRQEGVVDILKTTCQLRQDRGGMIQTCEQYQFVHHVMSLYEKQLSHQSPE
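Test system: STEP tyrosine phosphatase / Reagent: OMFP at 25 µM / Doses: 20 µM, 1% DMSO / Read-out: percent inhibition scaled to no-enzyme and uninhibited-enzyme controls, plate-pattern corrected / Detection: FITC-channel fluorescence of OMFP product / Medium: Bis-Tris buffer pH 6.0, 2.5 mM DTT, 0.005% Tween 20 / Schedule: 20 min at room temperature, dark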
Scp-1 inhibitor – inhibitors of human Scp-1 phosphatase; Recombinant Scp1, phosphopeptide, malachite green phosphate absorbance; inhibition, % at 20 µM; Q9GZU7; 0.88% of 340,000 active; AID 493091;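 active means inhibition above about 50% at 20 µM, limit read from the data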;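 further: plate controls were DMSO wells with enzyme for no effect and wells lacking enzyme for full effect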
Target sequence (Q9GZU7 76-261 limits assumed): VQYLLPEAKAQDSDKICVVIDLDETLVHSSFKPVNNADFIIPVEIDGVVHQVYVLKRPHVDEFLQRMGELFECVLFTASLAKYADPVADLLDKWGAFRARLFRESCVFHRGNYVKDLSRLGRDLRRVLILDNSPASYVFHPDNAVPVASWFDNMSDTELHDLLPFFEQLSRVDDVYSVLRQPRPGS
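Material: truncated SCP-1 phosphatase (76-261aa) / Buffer or medium: 50 mM Tris acetate pH 5.5, 0.005% Tween-20, 10 mM MgCl2 / Compound dosing: one concentration, 20 µM, with 1.0% DMSO / Incubation: 45 min room-temperature reaction, 5 min colour, 30 min stabiliser / Detection: colorimetric free-phosphate detection, absorbance 630 nm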
DNMT1 interf DR – counter-screen for DNMT1 inhibitors: spectral interference, dose response. shares compounds with DNMT1 block. molecular beacon fluorescence. IC50, µM. 200 tested, under 10 active. AID 602382; call rule not given here
DNMT1 confirm – DNMT1 inhibition confirmation, single concentration | 8% of 2,300 active | inhibition, % at 10 µM | DNMT1 molecular beacon HinP1I cleavage, fluorescence | shares compounds with DNMT1 block | AID 602385;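 active means average inhibition of at least 30% in the single-concentration confirmation test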
DNMT1 interf – beacon fluorescence artifact counter-screen; 1% of 2,300 active; DNMT1 molecular beacon spectral interference counterscreen, fluorescence 485/520; activation (fluorescence interference), % at 10 µM; shares compounds with DNMT1 block;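 active means activation of at least 30% at 10 µM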;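 further: DNMT1 catalytic domain with a HinP1I cleavage step and a FAM/dabcyl DNA beacon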
Numbers without * were called inactive; / = no result shown.

SMILES	Rpn11 inh	LMPTP inh	SUMO1 PPI mod	DNMT1 block	STEP block	Scp-1 inhibitor	DNMT1 confirm	DNMT1 interf	others
Cc1cc(/C=N/Nc2ccc([N+](=O)[O-])cn2)c(C)n1-c1ccc(C(=O)O)cc1	30.9	12.0	10.2	61.4*	6.1	57.0*	3.9	0.9
Cc1ccc(OCC(=O)Nc2ccc(N3CCCC3)cc2)cc1C	6.5	6.2	3.2	67.4*	3.6	8.9	-0.3	-5.7
O=C(N/N=C/c1ccc(F)cc1)c1c(O)c2ccccc2[nH]c1=O	13.5	7.7	1.8	53.8*	2.2	-3.9	3.2	-5.7
O=C(NCCc1ccc(Cl)cc1)C1CCCN1C(=O)Nc1ccccc1 (stereo unspecified)	-0.2	-0.6	-5.2	-0.2	-0.7	-7.5	/	/
Cc1ccc(C(CNS(=O)(=O)c2cc(F)ccc2F)N2CCN(C)CC2)cc1 (stereo unspecified)	3.7	-1.3	3.0	3.2	-0.6	-3.4	/	/
COc1ccc(C2c3c(-c4ccccc4O)n[nH]c3C(=O)N2Cc2ccco2)cc1 (stereo unspecified)	6.4	2.6	-0.7	66.3*	0.2	-13.7	0.8	1.7
Fc1ccc(CNc2ccc(N3CCN(Cc4ccccc4)CC3)cc2)cc1	-6.0	1.6	-0.9	62.2*	1.5	5.6	0.8	3.5
COCCn1c(SCC(=O)Nc2ccc(F)cc2)nc2ccccc2c1=O	-0.4	-1.1	-0.7	83.0*	-0.6	-9.9	1.5	2.3
O=C(CSc1nc2scc(-c3ccco3)c2c(=O)n1-c1ccccc1)NCC1CCCO1 (stereo unspecified)	19.6	24.8	11.2	93.5*	11.2	-4.6	-0.3	-3.4
O=C(CCc1ccc(S(=O)(=O)N2CCOCC2)cc1)OCc1nc2ccccc2s1	-0.6	-0.8	1.9	98.9*	-0.8	-2.2	8.5	8.3
O=C(COc1ccccc1)Nc1cccc2c1CCCC2	-0.3	1.4	-0.2	2.1	6.1	1.0	/	/
NC(=O)CC(NC(=O)Cc1cccc2ccccc12)c1ccc(NC2CCCCC2)c([N+](=O)[O-])c1 (stereo unspecified)	11.2	0.1	-4.4	64.3*	7.9	-2.3	1.9	3.9
CC(C)c1ccc(NC(=O)C(c2ccccc2)N2CCOCC2)cc1 (stereo unspecified)	31.7	50.3*	8.0	71.2*	-0.6	-6.0	1.9	4.5
C=C1CCN(C(CC(C)C)C(=O)OC)S(=O)(=O)c2ccccc21 (stereo unspecified)	5.1	0.0	-3.0	0.4	-2.4	0.8	/	/
Cc1cc2nc3n(c2cc1C)CCCN3	2.3	-0.4	6.0	1.4	-1.4	-4.7	/	/
O=[N+]([O-])c1ccc(COc2cccc(CNc3ccc(Br)cc3)c2)cc1	-4.9	4.6	-5.7	70.7*	2.3	-1.0	4.8	6.2
Cc1ccc(S(=O)(=O)c2n[nH]n3c2nc(=O)c2ccccc23)cc1	7.1	-1.2	16.8	1.3	-0.5	-4.8	/	/
O=C(OCc1cc(=O)n2ccsc2n1)c1ccccc1NCCO	-7.2	4.2	10.6	59.5*	4.6	58.8*	3.7	3.0
Cc1ccc(C)n1-c1sc2c(c1C(=O)O)CCCC2	21.5	-0.1	7.3	97.1*	4.7	42.8	11.3	-2.4
CC(C)Oc1ccc(S(=O)(=O)N2CCOCC2)cc1NC(=O)Cc1c(F)cccc1Cl	-0.2	0.8	1.1	89.5*	1.2	-3.8	0.8	1.9
CCCCC1=CC2=C(c3ccco3)C(=O)C(C)(OC(=O)c3ccc(OC)cc3)C(=O)C2=CN1Cc1ccco1 (stereo unspecified)	-57.2	17.0	10.0	55.9*	3.5	-8.5	-0.7	3.2
O=C(CCc1ccccc1)Nc1ccc2ccccc2n1	-5.0	-0.4	-2.9	0.7	-1.9	-0.8	/	/
O=C(C1=C(O)C(=O)N(Cc2ccco2)C1c1cccc(O)c1)c1ccco1 (stereo unspecified)	6.8	-0.1	0.2	80.9*	3.9	-2.3	0.9	0.8
O=C(Cn1ccccc1=O)Nc1ccc(Cl)c(S(=O)(=O)N2CCCCC2)c1	4.4	0.1	1.3	0.4	1.7	4.1	/	/
CC1=NN(c2ccccc2)C(=O)/C1=C/c1cccs1	-7.3	1.5	-0.1	6.2	-1.6	-5.3	/	/
SMILES	Rpn11 inh	LMPTP inh	SUMO1 PPI mod	DNMT1 block	STEP block	Scp-1 inhibitor	DNMT1 confirm	DNMT1 interf	others
C#CCn1c(=NC(=O)c2ccc(Br)s2)sc2cccc(OC)c21	6.5	6.1	-20.3	51.8*	2.5	-16.7	-0.1	-6.0
NC1=NC(=O)CC(C(=O)NCc2ccccc2)S1 (stereo unspecified)	-0.1	-0.9	-2.8	1.7	-0.1	0.7	/	/
COC(=O)CC1OCC=C2CN3CCC45C6=CC(=O)C(=O)C([N+](=O)[O-])=C6NC4C1C2CC35 (stereo unspecified)	-8.9	13.3	31.9	85.5*	9.8	/	52.6*	-10.2	DNMT1 interf DR=>99
c1ccc2c(c1)CNc1ccccc1-2	-2.3	-1.8	2.6	1.6	-1.8	2.6	/	/
O=C(COc1ccc(Br)cc1)Nc1ccc(N2CCOCC2)cc1N1CCOCC1	1.1	-0.1	25.1	54.6*	1.0	-0.1	5.3	5.4
Cc1ccc(-n2nnnc2-c2cnc(-c3cccnc3)nc2C(F)(F)F)cc1	5.1	-0.6	-2.8	-3.1	1.8	-3.6	/	/
OCCN=c1cc(-c2ccccc2)oc2ccc(Cl)cc12	-8.5	-1.3	-14.3	9.7	-1.8	-6.2	/	/
COc1ccccc1CNC(=O)c1c(N)n(CCCN2CCOCC2)c2nc3ccccc3nc12	7.9	-2.0	5.2	-33.7	5.2	-6.1	/	/
COc1ccc(S(=O)(=O)NCc2ccncc2)cc1OC	-2.4	-1.0	-1.8	0.1	-1.8	-0.3	/	/
COCc1ccc(-c2ccc3c(c2)c(C#Cc2ccsc2)c(-c2cc(OC)cc(OC)c2)n3C)cc1	6.8	3.0	6.1	-0.7	-0.9	-11.6	/	/
CC(C)(C)CC(=O)Nc1cccc2c1CCCC2	0.1	-0.7	2.0	61.0*	0.5	-9.1	31.5*	2.8	DNMT1 interf DR=>99
CCOC(=O)c1c(C)[nH]c(C)c1C(=O)CSc1nc2ccccc2n1CCC#N	-4.2	-0.4	3.5	5.0	14.4	-3.9	/	/
